Measurements of several laboratories.
Protocols differ between the studies behind these lines.
Target: Adenosine receptor A2a (ADORA2A, Homo sapiens, UniProt P29274)

SMILES | assay | setting | inhibition [%]
c1ccc(N2CCN(CCc3ccc4oc(-c5ccco5)nc4c3)CC2)cc1 | ligand displacement, radioligand | 10 µM, cell membranes | 3
Nc1nc[nH]c(=O)c1Cl | ligand displacement, radioligand | 30 µM, cell membranes | 23
O=C1N=C(N2CCCCN2)S/C1=C\c1ccc(F)cc1O | ligand displacement, radioligand | 10 µM | 10
CC(C)(C)OC(=O)N1CCN(CC(=O)Nc2ccc3oc(-c4ccco4)nc3c2)CC1 | ligand displacement, radioligand | 10 µM, cell membranes | 25
O=C(c1ccc(F)cc1)N(Cc1ccccc1)C1CCCCC1 | cell-free assay | 10 µM | 5
CCN(Cc1ccccc1C(F)(F)F)C(=O)C1CCN(S(=O)(=O)c2ccc3[nH]ncc3c2)CC1 | ligand displacement, radioligand | 10 µM | 3
C#CCNc1nc(Cl)nc2c1ncn2[C@H]1[C@H](O)[C@H](O)[C@]2(C(=O)NC)C[C@H]12 | ligand displacement, radioligand | 10 µM, cell membranes | 23
C=CN1CCCn2c1nc1c2c(=O)n(C)c(=O)n1C | ligand displacement, radioligand | 10 µM, cell membranes | 29
c1coc(-c2nc3ccc(CN4CCCCC4)cc3o2)c1 | ligand displacement, radioligand | 10 µM, cell membranes | 5
COc1cc(NC(C)=O)c(Cl)cc1C(=O)Nc1nccs1 | cell-free assay | 10 µM | 39.7
O=C(Nc1ccc(S(=O)(=O)N2CCC(Cl)CC2)cc1)c1ccc([N+](=O)[O-])o1 | ligand displacement, radioligand | 10 µM | 8
Ic1cccc2cnccc12 | ligand displacement, radioligand | 10 µM | 8
